Assay results as given in ChEMBL document CHEMBL1156264, “Synthesis and structure-activity relationships of dimeric peptide antagonists of the human immunoglobulin G-human neonatal Fc receptor (IgG-FcRn) interaction” (J Med Chem, 2010).
The source made the active and inactive calls. No cut-off for these calls is given here. Numbered stars: 1 amine (or outer) side, 2 acyl side, 3 side chain; on linkers, the order of the positions; unused ones are H or OH. Bridge positions count the residues as written; N and C are the ends. Square brackets hold non-standard residues; d marks the D form. Peptide text beside a SMILES is read from it. I, II: the chains in the order shown. X3 = CN(CCCNC(=O)CCNC(=O)CCSCC(=O)[*:1])CCCNC(=O)CCNC(=O)CCSCC(=O)[*:2]; Phe(4-guanidino) = N=C(N)Nc1ccc(C[C@H](N)C(=O)O)cc1; X1 = O=C(C(=O)[*:2])[C@H](Cc1ccc(O)cc1)N[*:1]; NHCH2CH2N(Me)CH2CO = CN(CCN[*:1])CC(=O)[*:2]; NMeL = CN[C@@H](CC(C)C)C(=O)O; Pen = CC(C)(S)[C@H](N)C(=O)O; Suc = O=C(CCC(=O)[*:2])[*:1]; X4 = O=C(CSCC(=O)[*:2])[*:1]; Sar = CNCC(=O)O

Tests used:
[1] = biological target: T1, IgG receptor FcRn large subunit p51 (Homo sapiens, UniProt P55899); assay: Inhibition of IgG binding to soluble human FcRn after 2 hrs by competition ELISA
T1 sequence (P55899 whole entry): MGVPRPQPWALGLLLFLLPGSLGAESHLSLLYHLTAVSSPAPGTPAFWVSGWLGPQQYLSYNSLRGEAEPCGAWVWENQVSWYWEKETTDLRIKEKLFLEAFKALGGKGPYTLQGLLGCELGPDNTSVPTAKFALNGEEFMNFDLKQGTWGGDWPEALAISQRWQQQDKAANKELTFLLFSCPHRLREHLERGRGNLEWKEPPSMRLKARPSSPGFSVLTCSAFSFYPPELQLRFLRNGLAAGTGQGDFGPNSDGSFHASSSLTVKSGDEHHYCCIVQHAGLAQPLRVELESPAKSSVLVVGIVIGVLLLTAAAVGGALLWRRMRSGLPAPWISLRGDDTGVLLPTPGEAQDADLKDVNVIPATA

Mus musculus [2] = assay: Increase in human IgG catabolism in endogenous FcRn/beta2m gene knockout TG32B transgenic mouse harboring human FcRn at 5 mg/kg, iv QD for 4 consecutive days measured after 24 hrs by ELISA; format: functional, organism-based; set-up: dose 5 mg/kg
Summary of the method: (§1)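 TG32B mice (muFcRn−/−, muβ2m−/−, huFcRn+/+, huβ2m+/+), 4 per group, got 500 mg/kg hIgG (pooled subtypes) iv at 0 h. Peptide or vehicle (20 mM sodium acetate, pH 5) was given iv at 24, 48, 72 and 96 h. Blood was taken before each injection and at 30, 120 and 168 h. Serum hIgG was measured by ELISA: goat anti-hIgG(Fab) capture, goat anti-hIgG(Fc)-HRP detection.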

[3] = biological target: T1, IgG receptor FcRn large subunit p51; assay: Ratio of QRF-Asp-TGHFGGLYP-Lys-NGP IC50 to compound IC50 for soluble human FcRn
Mus musculus [4] = assay: Increase in human IgG catabolism in endogenous FcRn/beta2m gene knockout TG32B transgenic mouse harboring human FcRn at 2.5 mg/kg, iv QD for 4 consecutive days measured after 24 hrs by ELISA; format: functional, organism-based; set-up: dose 2.5 mg/kg
Summary of the method: as §1

[5] = biological target: T1, IgG receptor FcRn large subunit p51; assay: Ratio of RF-Pen-TGHFG-Sar-NMeLeu-YPC IC50 to compound IC50 for soluble human FcRn
Mus musculus [6] = assay: Increase in human IgG catabolism in iv dosed endogenous FcRn/beta2m gene knockout TG32B transgenic mouse harboring human FcRn administered QD for 4 consecutive days measured after 24 hrs by ELISA; format: functional, organism-based
Summary of the method: as §1

Mus musculus [7] = assay: Increase in human IgG catabolism in endogenous FcRn/beta2m gene knockout TG32B transgenic mouse harboring human FcRn at 1 mg/kg, iv QD for 4 consecutive days measured after 24 hrs by ELISA; format: functional, organism-based; set-up: dose 1 mg/kg
Summary of the method: as §1

[8] = biological target: T1, IgG receptor FcRn large subunit p51; assay: Binding affinity to soluble human FcRn at pH 6 by surface plasmon resonance assay
Summary of the method: (§2)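 shFcRn was amine-coupled to a CM5 dextran chip, and peptide dilutions were run at pH 6 or pH 7.4 on a Biacore 3000 or T100. The equilibrium response was plotted against concentration and fitted to a steady-state affinity model to give Kd.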

[9] = biological target: T1, IgG receptor FcRn large subunit p51; assay: Binding affinity to soluble human FcRn at pH 7.4 by surface plasmon resonance assay
Summary of the method: as §2

[10] = biological target: T1, IgG receptor FcRn large subunit p51; assay: Ratio of RFCTGHFGGLYPC IC50 to compound IC50 for soluble human FcRn

SMILES | IC50 [1] | Ratio IC50 [3] | Kd [8] | Kd [9] | other results
CC(C)C[C@H]1C(=O)N[C@@H](Cc2ccc(O)cc2)C(=O)C(=O)N2CCC[C@H]2C(=O)N[C@H](C(N)=O)CCCCNC(=O)C[C@H](NC(=O)[C@H](Cc2ccccc2)NC(=O)[C@H](CCCNC(=N)N)NC(=O)CCC(=O)NCCN(C)CC(=O)N[C@@H](CCCNC(=N)N)C(=O)N[C@@H](Cc2ccccc2)C(=O)N[C@H]2CC(=O)NCCCC[C@@H](C(N)=O)NC(=O)[C@@H]3CCCN3C(=O)C(=O)[C@H](Cc3ccc(O)cc3)NC(=O)[C@H](CC(C)C)N(C)C(=O)CN(C)C(=O)CNC(=O)[C@H](Cc3ccccc3)NC(=O)[C@H](Cc3c[nH]cn3)NC(=O)CNC(=O)[C@H]([C@@H](C)O)NC2=O)C(=O)N[C@@H]([C@@H](C)O)C(=O)NCC(=O)N[C@@H](Cc2c[nH]cn2)C(=O)N[C@@H](Cc2ccccc2)C(=O)NCC(=O)N(C)CC(=O)N1C (I: [NHCH2CH2N(Me)CH2CO]RFDTGHFG[Sar][NMeL][X1]PK-NH2 / II: RFDTGHFG[Sar][NMeL][X1]PK-NH2; lactam I:4-I:14, II:3-II:13; linker I:N-II:N via Suc) | 50 nM | – | – | – | Activity (Mus musculus [2]): Active
CC(C)C[C@H]1C(=O)N[C@@H](Cc2ccc(O)cc2)C(=O)C(=O)N2CCC[C@H]2C(=O)N[C@H](C(=O)N[C@@H](CC(N)=O)C(=O)NCC(=O)N2CCC[C@H]2C(N)=O)CCCCNC(=O)C[C@H](NC(=O)[C@H](Cc2ccccc2)NC(=O)CSCCC(=O)NCCC(=O)NCCCN(C)CCCNC(=O)CCNC(=O)CCSCC(=O)N[C@@H](CCC(N)=O)C(=O)N[C@@H](CCCNC(=N)N)C(=O)N[C@@H](Cc2ccccc2)C(=O)N[C@H]2CC(=O)NCCCC[C@@H](C(=O)N[C@@H](CC(N)=O)C(=O)NCC(=O)N3CCC[C@H]3C(N)=O)NC(=O)[C@@H]3CCCN3C(=O)C(=O)[C@H](Cc3ccc(O)cc3)NC(=O)[C@H](CC(C)C)N(C)C(=O)CN(C)C(=O)CNC(=O)[C@H](Cc3ccccc3)NC(=O)[C@H](Cc3c[nH]cn3)NC(=O)CNC(=O)[C@H]([C@@H](C)O)NC2=O)C(=O)N[C@@H]([C@@H](C)O)C(=O)NCC(=O)N[C@@H](Cc2c[nH]cn2)C(=O)N[C@@H](Cc2ccccc2)C(=O)NCC(=O)N(C)CC(=O)N1C (I: QRFDTGHFG[Sar][NMeL][X1]PKNGP-NH2 / II: FDTGHFG[Sar][NMeL][X1]PKNGP-NH2; lactam I:4-I:14, II:2-II:12; linker I:N-II:N via X3) | – | 9.2 | – | – | –
CC(C)C[C@H]1C(=O)N[C@@H](Cc2ccc(O)cc2)C(=O)C(=O)N2CCC[C@H]2C(=O)N[C@H](C(N)=O)CSSC(C)(C)[C@H](NC(=O)[C@H](Cc2ccccc2)NC(=O)[C@H](CCCNC(=N)N)NC(=O)CCC(=O)N[C@@H](CCCNC(=N)N)C(=O)N[C@@H](Cc2ccccc2)C(=O)N[C@@H]2C(=O)N[C@@H]([C@@H](C)O)C(=O)NCC(=O)N[C@@H](Cc3c[nH]cn3)C(=O)N[C@@H](Cc3ccccc3)C(=O)NCC(=O)N(C)CC(=O)N(C)[C@@H](CC(C)C)C(=O)N[C@@H](Cc3ccc(O)cc3)C(=O)C(=O)N3CCC[C@H]3C(=O)N[C@H](C(N)=O)CSSC2(C)C)C(=O)N[C@@H]([C@@H](C)O)C(=O)NCC(=O)N[C@@H](Cc2c[nH]cn2)C(=O)N[C@@H](Cc2ccccc2)C(=O)NCC(=O)N(C)CC(=O)N1C | – | – | – | – | Activity (Mus musculus [4]): Active; Activity (Mus musculus [2]): Active; Ratio IC50 [5]: 220; Activity (Mus musculus [6]): Active; Activity (Mus musculus [7]): Active
CC(=O)N[C@@H](CCCNC(=N)N)C(=O)N[C@@H](Cc1ccccc1)C(=O)N[C@@H]1C(=O)N[C@@H]([C@@H](C)O)C(=O)NCC(=O)N[C@@H](Cc2cnc[nH]2)C(=O)N[C@@H](Cc2ccccc2)C(=O)N[C@H]2CCCN(CC(=O)N(C)[C@@H](CC(C)C)C(=O)N[C@@H](Cc3ccc(O)cc3)C(=O)C(=O)N3CCC[C@H]3C(=O)N[C@H](C(N)=O)CSSC1(C)C)C2=O | 430 nM | – | 43 nM | 260 nM | –
CC(C)C[C@H]1C(=O)N[C@@H](Cc2ccc(O)cc2)C(=O)C(=O)N2CCC[C@H]2C(=O)N[C@H](C(N)=O)CSSC(C)(C)[C@H](NC(=O)[C@H](Cc2ccccc2)NC(=O)[C@H](CCCNC(=N)N)NC(=O)CN(C)CCNC(=O)CCC(=O)N[C@@H](CCCNC(=N)N)C(=O)N[C@@H](Cc2ccccc2)C(=O)N[C@@H]2C(=O)N[C@@H]([C@@H](C)O)C(=O)NCC(=O)N[C@@H](Cc3c[nH]cn3)C(=O)N[C@@H](Cc3ccccc3)C(=O)NCC(=O)N(C)CC(=O)N(C)[C@@H](CC(C)C)C(=O)N[C@H](Cc3ccc(O)cc3)C(=O)C(=O)N3CCC[C@H]3C(=O)N[C@H](C(N)=O)CSSC2(C)C)C(=O)N[C@@H]([C@@H](C)O)C(=O)NCC(=O)N[C@@H](Cc2c[nH]cn2)C(=O)N[C@@H](Cc2ccccc2)C(=O)NCC(=O)N(C)CC(=O)N1C | 2.6 nM | – | – | – | Activity (Mus musculus [4]): Active; Ratio IC50 [5]: 200
CC(C)C[C@H]1C(=O)N[C@@H](Cc2ccc(O)cc2)C(=O)C(=O)N2CCC[C@H]2C(=O)N[C@H](C(=O)N[C@@H](CC(N)=O)C(=O)NCC(=O)N2CCC[C@H]2C(N)=O)CCCCNC(=O)C[C@H](NC(=O)[C@H](Cc2ccccc2)NC(=O)CSCCC(=O)NCCCN(CCCNC(=O)CCSCC(=O)N[C@@H](CCC(N)=O)C(=O)N[C@@H](CCCNC(=N)N)C(=O)N[C@@H](Cc2ccccc2)C(=O)N[C@H]2CC(=O)NCCCC[C@@H](C(=O)N[C@@H](CC(N)=O)C(=O)NCC(=O)N3CCC[C@H]3C(N)=O)NC(=O)[C@@H]3CCCN3C(=O)C(=O)[C@H](Cc3ccc(O)cc3)NC(=O)[C@H](CC(C)C)N(C)C(=O)CN(C)C(=O)CNC(=O)[C@H](Cc3ccccc3)NC(=O)[C@H](Cc3c[nH]cn3)NC(=O)CNC(=O)[C@H]([C@@H](C)O)NC2=O)CC(=O)NCC(=O)O)C(=O)N[C@@H]([C@@H](C)O)C(=O)NCC(=O)N[C@@H](Cc2c[nH]cn2)C(=O)N[C@@H](Cc2ccccc2)C(=O)NCC(=O)N(C)CC(=O)N1C | 600 nM | 37 | – | – | –
CC(C)C[C@H]1C(=O)N[C@@H](Cc2ccc(O)cc2)C(=O)C(=O)N2CCC[C@H]2C(=O)N[C@H](C(=O)N[C@@H](CC(N)=O)C(=O)NCC(=O)N2CCC[C@H]2C(N)=O)CCCCNC(=O)C[C@H](NC(=O)[C@H](Cc2ccccc2)NC(=O)CSCC(=O)N[C@@H](CCC(N)=O)C(=O)N[C@@H](CCCNC(=N)N)C(=O)N[C@@H](Cc2ccccc2)C(=O)N[C@H]2CC(=O)NCCCC[C@@H](C(=O)N[C@@H](CC(N)=O)C(=O)NCC(=O)N3CCC[C@H]3C(N)=O)NC(=O)[C@@H]3CCCN3C(=O)C(=O)[C@H](Cc3ccc(O)cc3)NC(=O)[C@H](CC(C)C)N(C)C(=O)CN(C)C(=O)CNC(=O)[C@H](Cc3ccccc3)NC(=O)[C@H](Cc3c[nH]cn3)NC(=O)CNC(=O)[C@H]([C@@H](C)O)NC2=O)C(=O)N[C@@H]([C@@H](C)O)C(=O)NCC(=O)N[C@@H](Cc2c[nH]cn2)C(=O)N[C@@H](Cc2ccccc2)C(=O)NCC(=O)N(C)CC(=O)N1C (I: QRFDTGHFG[Sar][NMeL][X1]PKNGP-NH2 / II: FDTGHFG[Sar][NMeL][X1]PKNGP-NH2; lactam I:4-I:14, II:2-II:12; linker I:N-II:N via X4) | 580 nM | 38 | – | – | –
CC(=O)N[C@@H](CCCNC(=N)N)C(=O)N[C@@H](Cc1ccccc1)C(=O)N[C@@H]1C(=O)N[C@@H]([C@@H](C)O)C(=O)NCC(=O)N[C@@H](Cc2ccc(NC(=N)N)cc2)C(=O)NCC(=O)N(C)CC(=O)N(C)[C@@H](CC(C)C)C(=O)N[C@@H](Cc2ccc(O)cc2)C(=O)C(=O)N2CCC[C@H]2C(=O)N[C@H](C(N)=O)CSSC1(C)C (Ac-RF[Pen]TG[Phe(4-guanidino)]G[Sar][NMeL][X1]PC-NH2; disulfide 3-12) | 1000 nM | – | 62 nM | 74 nM | –
CC(C)C[C@@H]1NC(=O)CNC(=O)CNC(=O)[C@H](Cc2ccccc2)NC(=O)[C@H](Cc2c[nH]cn2)NC(=O)CNC(=O)[C@H]([C@@H](C)O)NC(=O)[C@@H](NC(=O)[C@H](Cc2ccccc2)NC(=O)[C@H](CCCNC(=N)N)NC(=O)CCC(=O)NCCN(C)CC(=O)N[C@@H](CCCNC(=N)N)C(=O)N[C@@H](Cc2ccccc2)C(=O)N[C@H]2CSSC[C@@H](C(N)=O)NC(=O)[C@@H]3CCCN3C(=O)C(=O)[C@H](Cc3ccc(O)cc3)NC(=O)[C@H](CC(C)C)NC(=O)CNC(=O)CNC(=O)[C@H](Cc3ccccc3)NC(=O)[C@H](Cc3c[nH]cn3)NC(=O)CNC(=O)[C@H]([C@@H](C)O)NC2=O)CSSC[C@@H](C(N)=O)NC(=O)[C@@H]2CCCN2C(=O)C(=O)[C@H](Cc2ccc(O)cc2)NC1=O | – | – | – | – | Ratio IC50 [10]: 12
CC(=O)N[C@@H](CCCNC(=N)N)C(=O)N[C@@H](Cc1ccccc1)C(=O)N[C@H]1CC(=O)NCCCC[C@@H](C(N)=O)NC(=O)[C@@H]2CCCN2C(=O)C(=O)[C@H](Cc2ccc(O)cc2)NC(=O)[C@H](CC(C)C)N(C)C(=O)CN(C)C(=O)CNC(=O)[C@@H](Cc2ccccc2)NC(=O)[C@H](Cc2c[nH]cn2)NC(=O)CNC(=O)[C@H]([C@@H](C)O)NC1=O | 1900 nM | – | 140 nM | 930 nM | –
